In ChEMBL document CHEMBL4014341, “Discovery of a Human Neuromedin U Receptor 1-Selective Hexapeptide Agonist with Enhanced Serum Stability” (J Med Chem, 2017):
The source made the active and inactive calls. No cut-off for these calls is given here. Square brackets hold non-standard residues; d marks the D form. Peptide text beside a SMILES is read from it. * marks the point of attachment. Phe(4-CF3) = N[C@@H](Cc1ccc(C(F)(F)F)cc1)C(=O)O; Phe(4-Br) = N[C@@H](Cc1ccc(Br)cc1)C(=O)O; Phe(4-CN) = N#Cc1ccc(C[C@H](N)C(=O)O)cc1; Phe(3-F) = N[C@@H](Cc1cccc(F)c1)C(=O)O; 1Nal = N[C@@H](Cc1cccc2ccccc12)C(=O)O; Phe(2-F) = N[C@@H](Cc1ccccc1F)C(=O)O; Bta = N[C@@H](Cc1csc2ccccc12)C(=O)O; Acetyl(2-thienyl) = O=C(Cc1cccs1)*

Legend:
[1] = target: Neuromedin-U receptor 2 (Homo sapiens) (UniProt Q9GZQ4); test: Agonist activity at human NMUR2 expressed in CHO cells assessed as induction of Ca2+ flux at 10 nM after 18 hrs by Fluo-4 AM dye based FLIPR assay relative to NMU; format: functional, cell-based
Chain of Neuromedin-U receptor 2 (Homo sapiens) (Q9GZQ4 whole entry): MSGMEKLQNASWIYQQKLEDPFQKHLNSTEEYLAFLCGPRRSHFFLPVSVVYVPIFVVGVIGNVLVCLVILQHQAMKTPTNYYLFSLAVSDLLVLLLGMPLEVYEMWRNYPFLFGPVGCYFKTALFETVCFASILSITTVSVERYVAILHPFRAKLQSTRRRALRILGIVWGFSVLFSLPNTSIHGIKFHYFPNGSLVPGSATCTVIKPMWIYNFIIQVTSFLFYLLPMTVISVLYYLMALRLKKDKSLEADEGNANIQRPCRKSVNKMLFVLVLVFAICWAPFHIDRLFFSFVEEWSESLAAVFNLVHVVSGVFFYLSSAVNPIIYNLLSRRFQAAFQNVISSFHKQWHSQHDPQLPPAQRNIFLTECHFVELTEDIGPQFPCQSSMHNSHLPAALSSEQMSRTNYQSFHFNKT
In short: (§1)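 Human NMUR1 or NMUR2 stably expressed in CHO cells was assayed by Fluo-4 AM (4 μM, 40 min) FLIPR calcium flux, with cells seeded 18 h before. Peptides were tested at single concentrations of 0.1, 10 or 100 nM. Maximal response is expressed as % of hNMU at 1000 nM (=100%).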

[2] = target: T1, Neuromedin-U receptor 1 (Homo sapiens) (UniProt Q9HB89); test: Agonist activity at human NMUR1 expressed in CHO cells assessed as induction of Ca2+ flux at 0.1 nM after 18 hrs by Fluo-4 AM dye based FLIPR assay relative to NMU; format: functional, cell-based; in short: as §1
T1 sequence (whole entry): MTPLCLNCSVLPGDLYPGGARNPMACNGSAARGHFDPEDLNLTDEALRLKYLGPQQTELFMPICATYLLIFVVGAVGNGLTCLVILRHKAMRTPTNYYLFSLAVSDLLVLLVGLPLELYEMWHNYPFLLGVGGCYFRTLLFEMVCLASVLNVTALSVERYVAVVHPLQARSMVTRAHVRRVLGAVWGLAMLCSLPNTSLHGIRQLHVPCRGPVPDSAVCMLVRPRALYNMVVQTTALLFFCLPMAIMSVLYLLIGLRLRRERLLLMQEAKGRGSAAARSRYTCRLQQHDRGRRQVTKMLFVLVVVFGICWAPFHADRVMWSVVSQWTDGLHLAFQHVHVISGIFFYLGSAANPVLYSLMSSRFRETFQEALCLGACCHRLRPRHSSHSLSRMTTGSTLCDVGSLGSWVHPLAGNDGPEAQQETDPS

Serum = test: Drug level in rat serum treated with (S)-2-((S)-2-((S)-1-((S)-2-((S)-2-((S)-3-(1H-indol-3-yl)-2-(2-(thiophen-2-yl)acetamido)propanamido)-3-(1H-indol-2-yl)propanamido)-5-guanidinopentanoyl)pyrrolidine-2-carboxamido)-5-guanidinopentanamido)succinamide at 1 mM after 120 mins by RP-HPLC analysis; format: ADME, cell-free; details: 2 h, 1000 µM
[3] = target: T1, Neuromedin-U receptor 1 (Homo sapiens); test: Agonist activity at human NMUR1 expressed in CHO cells assessed as induction of Ca2+ flux at 0.1 to 10 nM after 18 hrs by Fluo-4 AM dye based FLIPR assay relative to NMU; format: functional, cell-based; in short: as §1
[4] = target: Neuromedin-U receptor 2 (Homo sapiens) (UniProt Q9GZQ4); test: Agonist activity at human NMUR2 expressed in CHO cells assessed as induction of Ca2+ flux at 0.1 to 10 nM after 18 hrs by Fluo-4 AM dye based FLIPR assay relative to NMU; format: functional, cell-based; in short: as §1
Rattus norvegicus = organism: Rattus norvegicus; test: Stability in rat serum at 1 mM at 120 mins by RP-HPLC/MS analysis

Row | Compound | Activity [1] | Activity [3] | also measured
1 | N=C(N)NCCC[C@H](NC(=O)[C@@H]1CCCN1C(=O)[C@H](CCCNC(=N)N)NC(=O)[C@H](Cc1ccc(C(F)(F)F)cc1)NC(=O)[C@H](Cc1c[nH]c2ccccc12)NC(=O)Cc1cccs1)C(=O)N[C@@H](CC(N)=O)C(N)=O ({Acetyl(2-thienyl)}-W[Phe(4-CF3)]RPRN-NH2) | inactive |  | Activity [2]: Active
2 | O=C(Cc1cccs1)N[C@@H](Cc1c[nH]c2ccccc12)C(=O)N[C@@H](Cc1c[nH]c2ccccc12)C(=O)O |  |  | Drug metabolism (Serum): Metabolite_Detected
3 | N=C(N)NCCC[C@H](NC(=O)[C@@H]1CCCN1C(=O)[C@H](CCCNC(=N)N)NC(=O)[C@H](Cc1csc2ccccc12)NC(=O)[C@H](Cc1c[nH]c2ccccc12)NC(=O)Cc1cccs1)C(=O)N[C@@H](CC(N)=O)C(N)=O ({Acetyl(2-thienyl)}-W[Bta]RPRN-NH2) |  | Active | 
4 | N=C(N)NCCC[C@H](NC(=O)[C@@H]1CCCN1C(=O)[C@H](CCCNC(=N)N)NC(=O)[C@H](Cc1cccc(F)c1)NC(=O)[C@H](Cc1c[nH]c2ccccc12)NC(=O)Cc1cccs1)C(=O)N[C@@H](CC(N)=O)C(N)=O ({Acetyl(2-thienyl)}-W[Phe(3-F)]RPRN-NH2) |  | Active | Activity [4]: Active
5 | N=C(N)NCCC[C@H](NC(=O)[C@@H]1CCCN1C(=O)[C@H](CCCNC(=N)N)NC(=O)[C@H](Cc1c[nH]c2ccccc12)NC(=O)[C@H](Cc1c[nH]c2ccccc12)NC(=O)Cc1cccs1)C(=O)O ({Acetyl(2-thienyl)}-WWRPR-OH) |  |  | Drug metabolism (Serum): Metabolite_Detected; remaining at 2 h, 1000 µM (Rattus norvegicus): 52%
6 | N=C(N)NCCC[C@H](NC(=O)[C@@H]1CCCN1C(=O)[C@H](CCCNC(=N)N)NC(=O)[C@H](Cc1cccc2ccccc12)NC(=O)[C@H](Cc1c[nH]c2ccccc12)NC(=O)Cc1cccs1)C(=O)N[C@@H](CC(N)=O)C(N)=O ({Acetyl(2-thienyl)}-W[1Nal]RPRN-NH2) | inactive |  | 
7 | N=C(N)NCCC[C@H](NC(=O)[C@@H]1CCCN1C(=O)[C@H](CCCNC(=N)N)NC(=O)[C@H](Cc1ccc(Br)cc1)NC(=O)[C@H](Cc1c[nH]c2ccccc12)NC(=O)Cc1cccs1)C(=O)N[C@@H](CC(N)=O)C(N)=O ({Acetyl(2-thienyl)}-W[Phe(4-Br)]RPRN-NH2) | inactive |  | 
8 | N#Cc1ccc(C[C@H](NC(=O)[C@H](Cc2c[nH]c3ccccc23)NC(=O)Cc2cccs2)C(=O)N[C@@H](CCCNC(=N)N)C(=O)N2CCC[C@H]2C(=O)N[C@@H](CCCNC(=N)N)C(=O)N[C@@H](CC(N)=O)C(N)=O)cc1 ({Acetyl(2-thienyl)}-W[Phe(4-CN)]RPRN-NH2) | inactive |  | 
9 | N=C(N)NCCC[C@H](NC(=O)[C@@H]1CCCN1C(=O)[C@H](CCCNC(=N)N)NC(=O)[C@H](Cc1ccccc1F)NC(=O)[C@H](Cc1c[nH]c2ccccc12)NC(=O)Cc1cccs1)C(=O)N[C@@H](CC(N)=O)C(N)=O ({Acetyl(2-thienyl)}-W[Phe(2-F)]RPRN-NH2) |  | Active | Activity [4]: Active
